# Results reported in ChEMBL document CHEMBL1125281, “Identification and synthesis of a receptor binding site of human anaphylatoxin C5a” (J Med Chem, 1991).
# Where a SMILES comes first, the peptide text is derived from it. Bridges are numbered along the chain shown (N, C = ends). The star is where a group is joined. Acm = CC(=O)NC*
# Tests used:
# [1] = molecular target: T1, C5a anaphylatoxin chemotactic receptor 1 (Homo sapiens, UniProt P21730); assay: Inhibition of [125I]C5a binding to anaphylatoxin chemotactic receptor of PMNL membranes
# T1 sequence (P21730 whole entry): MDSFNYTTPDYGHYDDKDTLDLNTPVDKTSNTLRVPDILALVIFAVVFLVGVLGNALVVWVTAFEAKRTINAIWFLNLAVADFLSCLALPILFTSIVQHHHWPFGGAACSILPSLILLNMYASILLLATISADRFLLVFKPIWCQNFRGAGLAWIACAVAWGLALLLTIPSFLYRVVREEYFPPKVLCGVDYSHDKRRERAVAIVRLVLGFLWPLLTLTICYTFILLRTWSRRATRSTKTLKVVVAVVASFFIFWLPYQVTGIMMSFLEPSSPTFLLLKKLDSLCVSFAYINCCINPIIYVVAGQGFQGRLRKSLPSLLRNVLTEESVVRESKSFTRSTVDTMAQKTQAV
# [2] = molecular target: T1, C5a anaphylatoxin chemotactic receptor 1; assay: Inhibition of [125I]C5a binding to anaphylatoxin chemotactic receptor of PMNL cells; format: cell-based
# In short: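 Intact human PMNL isolated from peripheral blood by one-step density centrifugation. Cells incubated 20 min at 23 °C with [125I]C5a (1 × 10⁻⁹ M), test peptide and protease inhibitors. Cells separated from free ligand by centrifugation through silicone oil at 10000g; pellet γ counts read.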
SMILES,Ki [1],Ki [2]
CC(=O)N[C@@H](C)C(=O)N[C@@H](C)C(=O)N[C@@H](CCCCN)C(=O)N[C@@H](Cc1ccc(O)cc1)C(=O)N[C@@H](CCCCN)C(=O)N[C@@H](Cc1c[nH]cn1)C(=O)N[C@@H](CO)C(=O)N[C@H](C(=O)N[C@H](C(=O)N[C@@H](CCCCN)C(=O)N[C@@H](CCCCN)C(=O)O)C(C)C)C(C)C (Ac-AAKYKHSVVKK-OH),Not Active,Not Active
CC[C@H](C)[C@H](NC(=O)[C@H](CC(N)=O)NC(=O)[C@H](C)NC(=O)[C@H](CCCN=C(N)N)NC(=O)[C@H](CC(C)C)NC(=O)[C@H](CCC(N)=O)NC(=O)[C@H](CO)NC(=O)[C@H](C)NC(=O)[C@@H](NC(=O)[C@@H](NC(=O)[C@H](CCSC)NC(C)=O)C(C)C)C(C)C)C(=O)N[C@@H](CO)C(=O)N[C@@H](Cc1c[nH]cn1)C(=O)N[C@@H](CCCCN)C(=O)N[C@@H](CC(=O)O)C(=O)N[C@@H](CCSC)C(=O)N[C@@H](CCC(N)=O)C(=O)N[C@@H](CC(C)C)C(=O)NCC(=O)N[C@@H](CCCN=C(N)N)C(=O)O (Ac-MVVASQLRANISHKDMQLGR-OH),,Not Active
CC[C@H](C)[C@H](NC(=O)[C@H](CCCNC(=N)N)NC(=O)[C@H](C)NC(=O)[C@H](C)NC(=O)[C@H](CCCNC(=N)N)NC(=O)[C@H](CCC(N)=O)NC(=O)[C@H](CCC(=O)O)NC(=O)[C@H](CSCNC(C)=O)NC(=O)[C@@H](NC(C)=O)[C@@H](C)O)C(=O)N[C@@H](CO)C(=O)N[C@@H](CC(C)C)C(=O)O (Ac-TC(Acm)EQRAARISL-OH),Not Active,Not Active
CC(C)C[C@H](NC(=O)[C@H](CCC(N)=O)NC(=O)[C@H](CO)NC(=O)[C@H](C)NC(=O)[C@@H](NC(=O)[C@@H](NC(=O)[C@H](C)N)C(C)C)C(C)C)C(=O)N[C@@H](CCCN=C(N)N)C(=O)O (H-AVVASQLR-OH),Not Active,Not Active
CC[C@H](C)[C@H](NC(=O)[C@H](CCCN=C(N)N)NC(=O)[C@H](C)NC(=O)[C@@H](N)CSCNC(C)=O)C(=O)N[C@@H](CO)C(=O)N[C@@H](CC(C)C)C(=O)NCC(=O)N1CCC[C@H]1C(=O)N[C@@H](CCCN=C(N)N)C(=O)N[C@@H](CCSC)C(=O)N[C@@H](CSCNC(C)=O)C(=O)N[C@@H](CCCCN)C(=O)O (H-C(Acm)ARISLGPRMC(Acm)K-OH),Not Active,Not Active
CC(C)[C@@H]1NC(=O)[C@H](CO)NC(=O)[C@H](Cc2c[nH]cn2)NC(=O)[C@H](CCCCN)NC(=O)[C@H](Cc2ccc(O)cc2)NC(=O)[C@H](CCCCN)NC(=O)[C@H](C)NC(=O)[C@@H](N)CSSC[C@@H](C(=O)O)NC(=O)[C@H](C(C)C)NC1=O (H-CAKYKHSVVC-OH; disulfide 1-10),Not Active,Not Active
CC(C)[C@H](NC(=O)[C@H](C)NC(=O)[C@H](C)NC(=O)CNC(=O)[C@H](CC(=O)O)NC(=O)[C@H](Cc1ccc(O)cc1)NC(=O)[C@H](C)NC(=O)[C@H](C)NC(=O)[C@H](CCCCN)NC(=O)[C@H](CCCCN)NC(=O)[C@@H](NC(=O)[C@@H](NC(=O)[C@H](CO)NC(=O)[C@@H](N)Cc1c[nH]cn1)C(C)C)C(C)C)C(=O)N[C@@H](CC(N)=O)C(=O)N[C@@H](CC(N)=O)C(=O)N[C@@H](CC(=O)O)C(=O)N[C@@H](CCC(=O)O)C(=O)O (H-HSVVKKAAYDGAAVNNDE-OH),Not Active,Not Active
CC(C)[C@H](NC(=O)[C@H](CO)NC(=O)[C@H](Cc1c[nH]cn1)NC(=O)[C@@H](N)CCCCN)C(=O)N[C@H](C(=O)N[C@@H](CCCCN)C(=O)N[C@@H](CCCCN)C(=O)O)C(C)C (H-KHSVVKK-OH),Not Active,Not Active
CC[C@H](C)[C@H](NC(=O)[C@H](CC(N)=O)NC(=O)[C@H](C)NC(=O)[C@H](CCCN=C(N)N)NC(=O)[C@H](CC(C)C)NC(=O)[C@H](CCC(N)=O)NC(=O)[C@@H](N)CO)C(=O)N[C@@H](CO)C(=O)N[C@@H](Cc1c[nH]cn1)C(=O)N[C@@H](CCCCN)C(=O)N[C@@H](CC(=O)O)C(=O)N[C@@H](CCSC)C(=O)N[C@@H](CCC(N)=O)C(=O)N[C@@H](CC(C)C)C(=O)NCC(=O)N[C@@H](CCCN=C(N)N)C(=O)O (H-SQLRANISHKDMQLGR-OH),,Not Active
